Test results reported in ChEMBL document CHEMBL1123700, “2-[(3-Pyridinylmethyl)thio]pyrimidine derivatives: new bronchosecretolytic agents” (1987).

Test system: Mus musculus
Test: Bronchosecretory activity measured as tracheal secretion of phenol red in mouse after subcutaneous administration
Settings: not given

| SMILES | ED50 [µmol/kg] |
| --- | --- |
| C[N+](C)(C)CCOC(N)=O [CARBACHOL] | 0.2 |
| NCC(O)c1cccc(O)c1 (configuration not stated) [NORFENEFRINE] | 1.3 |

Test system: Canis familiaris
Test: Percent viscosity was determined in canine bronchial mucus, 1 hr after intravenous administration of 0.2 mg/kg
Assay type: functional, Canis lupus familiaris
Settings: not given
How it was run: (§1)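 Mongrel dogs (18-24 kg), food withheld 16 h, anesthetized with pentobarbital 40 mg/kg iv plus infusion of 0.1 mg kg-1 min-1. Compounds in isotonic NaCl, given iv; 0.9% NaCl as control. Bronchial mucus sampled by bronchoscope, dialyzed against water at 0 °C for 24 h, freeze-dried, taken up at 1% w/v in 0.1 M Tris pH 7. Viscosity 1 h after dosing expressed as % of initial, mean ± SD.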

| SMILES | Activity [%] |
| --- | --- |
| Cl.c1cnc(SCc2cccnc2)nc1 | 28 |
| Nc1cc(O)nc(SCc2ccc(Cl)nc2)n1 | 84.2 |
| Nc1cc(O)nc(SCc2cccnc2)n1 | 76.3 |

Test system: Mus musculus
Test: Bronchosecretory activity measured as tracheal secretion of phenol red in mouse after oral administration
Assay type: functional
Settings: not given
How it was run: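 Male NMRI mice, food withheld 24 h, water free. Compounds suspended in 0.5% carboxymethylcellulose just before use and given by gavage at 5 mL/kg. Phenol red given intraperitoneally; 50 min after dosing it is measured photometrically in tracheal lavage fluid. Output compared with mean of vehicle controls. ED50 (dose giving 50% increase over control) by linear regression with 95% confidence limits.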

| SMILES | ED50 [µmol/kg] |
| --- | --- |
| Cl.c1cnc(SCc2cccnc2)nc1 | 5.34 |
| c1cnc(SCc2cccnc2)nc1 [TASULDINE] | 4.82 |

Same assay, conditions: Mus musculus, po

| SMILES | ED50 [µmol/kg] |
| --- | --- |
| Cc1ccc(CSc2ncccn2)cn1 | 298 |
| N=c1cc(N)nc(SCc2cccnc2)[nH]1 | 272 |
| Cc1ccnc([S+]([O-])Cc2cccnc2)n1 (configuration not stated) | 30.9 |
| O=S(=O)(Cc1cccnc1)c1ccc(Cl)cc1 | 27.9 |
| [O-][S+](Cc1cccnc1)c1ccc(Cl)cc1 (configuration not stated) | 43.9 |
| c1cncc(CSC2=NCCS2)c1 | 20.3 |
| [O-][S+](Cc1ccncc1)c1ncccn1 (configuration not stated) | 391 |
| Cc1ccc2nc(SCc3cccnc3)oc2c1 | 51.2 |
| Cc1ccnc(SCc2cccnc2)n1 | 39.4 |
| Cc1cc(C)nc(SCc2cccnc2)n1 | 44.8 |
| c1ccc(CSc2ccccn2)nc1 | 21.8 |
| [O-][S+](Cc1cccnc1)c1ncccn1 (configuration not stated) | 7.82 |
| c1ccc(-c2nc(SCc3cccnc3)oc2-c2ccccc2)cc1 | 13.1 |
| COc1cccc(SCc2cccnc2)c1 | 182 |
| Cc1ccc(SCc2cccnc2)cc1 | 39.7 |
| c1cnc(SCc2ccncc2)nc1 | 41.7 |
| Cc1ccc(S(=O)(=O)Cc2cccnc2)cc1 | 141 |
| Cc1ccc([S+]([O-])Cc2cccnc2)cc1 (configuration not stated) | 149 |
| CC(Sc1ncccn1)c1cccnc1 (configuration not stated) | 42.6 |
| Nc1cc(O)nc(SCc2ccc(Cl)nc2)n1 | 8.3 |

| SMILES | ED50 [µmol/kg] |
| --- | --- |
| Cc1cc(O)nc(SCc2cccnc2)n1 | 64.3 |
| c1cncc(CSc2nc3ccccc3o2)c1 | 61.9 |
| Cc1ccc(C(C)Sc2ncccn2)cn1 (configuration not stated) | 432 |
| Oc1ccnc(SCc2cccnc2)n1 | 456 |
| Nc1ccnc(SCc2cccnc2)n1 | 22.9 |
| Cn1ccnc1S(=O)(=O)Cc1cccnc1 | 95.8 |
| Clc1ccc(SCc2cccnc2)cc1 | 22 |
| c1cnc(SCc2cccnc2)nc1 | 4.67 |
| c1cncc(CSc2ncnc3[nH]ncc23)c1 | 41.1 |
| c1cncc(CSc2ccc3ccccc3n2)c1 | 21.5 |
| Cn1ccnc1SCc1cccnc1 | 5.35 |
| Cn1ccnc1[S+]([O-])Cc1cccnc1 (configuration not stated) | 49.8 |
| Clc1ccc(CSc2ncccn2)cn1 | 84.1 |
| Nc1cc(O)nc(SCc2cccnc2)n1 | 8.93 |
| c1cncc(CSc2nc3ncccc3o2)c1 | 38 |
| c1cncc(CSc2nc3ccccc3[nH]2)c1 | 31.8 |
| Clc1ncccc1CSc1ncccn1 | 84.1 |
| c1ccc(SCc2cccnc2)nc1 | 7.63 |
| c1ccc(CSc2nc3ccccc3o2)nc1 | 157 |
| Nc1c(Br)cc(Br)cc1CN[C@H]1CC[C@H](O)CC1 [AMBROXOL] | 603 |

Same assay, conditions: Mus musculus, po; read-out: ED50

| SMILES | ED50 [µmol/kg] |
| --- | --- |
| CC(C)(C)NCC(O)c1ccc(O)c(CO)c1 (configuration not stated) [ALBUTEROL] | 12.5 |

Test system: Canis familiaris
Test: Percent viscosity was determined in canine bronchial mucus, 1 hr after intravenous administration of 0.5 mg/kg
Assay type: functional, Canis lupus familiaris
Settings: not given
How it was run: as §1

| SMILES | Activity [%] |
| --- | --- |
| Cl.c1cnc(SCc2cccnc2)nc1 | 5.5 |
| Nc1cc(O)nc(SCc2ccc(Cl)nc2)n1 | 19.7 |
| Nc1cc(O)nc(SCc2cccnc2)n1 | 15.8 |

Test system: Canis familiaris
Test: Percent viscosity was determined in canine bronchial mucus, 1 hr after intravenous administration of 0.1 mg/kg
Assay type: functional, Canis lupus familiaris
Settings: not given
How it was run: as §1

| SMILES | Activity [%] |
| --- | --- |
| Cl.c1cnc(SCc2cccnc2)nc1 | 109 |
